# According to ChEMBL document CHEMBL3997851, “Design and Synthesis of Mercaptoacetamides as Potent, Selective, and Brain Permeable Histone Deacetylase 6 Inhibitors” (ACS Med Chem Lett, 2017):
# Active and inactive are the calls of the source. No cut-off for these calls is given here.
# Legend:
# Homo sapiens = organism: Homo sapiens; test: Selectivity ratio of IC50 for human HDAC1 to IC50 for human HDAC6
# Method in brief: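 HDAC1 and HDAC6 IC50s are each the mean of two experiments.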
# [1] = Half life in human liver microsomes in presence of NADPH; format: ADME, microsome
# Method in brief: (§1)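 Incubated in pooled liver microsomes (human or mouse as per line) with NADPH cofactor; all tests run in duplicate.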
# [2] = Metabolic stability in mouse liver microsomes assessed as parent compound remaining at 60 mins in presence of NADPH; format: ADME, microsome; details: read-out: Stability; method in brief: as §1
# Histone deacetylase 1 [3] = molecular target: T1, Histone deacetylase 1 (Homo sapiens, UniProt Q13547); test: Inhibition of human HDAC1 using RHKKAc as substrate by fluorescence assay
# [4] = Half life in mouse liver microsomes in presence of NADPH; format: ADME, microsome; method in brief: as §1
# [5] = molecular target: T2, Protein deacetylase HDAC6 (Homo sapiens, UniProt Q9UBN7); test: Inhibition of human HDAC6 using RHKKAc as substrate by fluorescence assay
# T2 sequence (Q9UBN7 whole entry): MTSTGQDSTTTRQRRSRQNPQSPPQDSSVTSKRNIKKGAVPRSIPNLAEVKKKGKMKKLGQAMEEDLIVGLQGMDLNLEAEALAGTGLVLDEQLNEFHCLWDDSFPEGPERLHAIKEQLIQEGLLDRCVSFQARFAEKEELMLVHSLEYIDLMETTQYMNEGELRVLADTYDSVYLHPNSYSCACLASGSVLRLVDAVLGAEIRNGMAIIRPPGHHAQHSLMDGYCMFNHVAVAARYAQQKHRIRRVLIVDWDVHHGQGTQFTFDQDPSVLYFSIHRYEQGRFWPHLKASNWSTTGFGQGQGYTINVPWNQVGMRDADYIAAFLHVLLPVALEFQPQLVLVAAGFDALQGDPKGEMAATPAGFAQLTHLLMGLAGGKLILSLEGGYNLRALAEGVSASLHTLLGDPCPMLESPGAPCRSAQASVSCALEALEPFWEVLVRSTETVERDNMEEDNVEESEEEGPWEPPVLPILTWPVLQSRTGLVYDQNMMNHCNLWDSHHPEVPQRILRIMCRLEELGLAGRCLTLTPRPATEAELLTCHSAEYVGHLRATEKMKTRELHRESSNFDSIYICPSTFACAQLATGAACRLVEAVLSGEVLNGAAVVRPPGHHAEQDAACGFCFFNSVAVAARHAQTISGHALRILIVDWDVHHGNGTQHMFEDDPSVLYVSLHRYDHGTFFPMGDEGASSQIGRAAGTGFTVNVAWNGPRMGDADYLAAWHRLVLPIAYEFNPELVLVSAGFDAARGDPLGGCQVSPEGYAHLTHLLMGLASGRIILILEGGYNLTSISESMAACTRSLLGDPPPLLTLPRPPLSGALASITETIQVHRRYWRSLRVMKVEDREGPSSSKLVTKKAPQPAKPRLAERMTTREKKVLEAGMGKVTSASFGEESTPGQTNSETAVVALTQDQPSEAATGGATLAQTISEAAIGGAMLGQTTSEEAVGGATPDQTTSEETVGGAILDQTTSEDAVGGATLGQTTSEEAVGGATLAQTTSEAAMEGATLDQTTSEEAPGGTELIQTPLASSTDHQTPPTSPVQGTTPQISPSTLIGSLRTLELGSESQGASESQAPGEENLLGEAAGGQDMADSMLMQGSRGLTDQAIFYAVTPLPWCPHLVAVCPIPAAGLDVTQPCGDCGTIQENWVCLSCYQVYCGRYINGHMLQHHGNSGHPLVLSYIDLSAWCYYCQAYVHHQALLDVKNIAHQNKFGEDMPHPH
# [6] = Metabolic stability in human liver microsomes assessed as parent compound remaining at 60 mins in presence of NADPH; format: ADME, microsome; details: read-out: Stability; method in brief: as §1
# Mus musculus = test: In vivo inhibition of HDAC6 in C57Bl/6J mouse assessed as increase in tubulin acetylation in cerebral cortex at 20 mg/kg, ip first dose administered in evening followed by second dose in next day morning measured 6 hrs post last dose by Western blot method relative to vehicle-treated control; format: functional; set-up: scale not given: the % may be the effect or the level left
# Method in brief: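 Mice (n=3) are dosed 20 mg/kg IP at 18:00, then dosed again at 20 mg/kg at 10:00 the next morning, and killed 6 h later. Cortex is taken for Western blot of acetyl-tubulin with GAPDH as loading control. Densitometric acetyl-tubulin/GAPDH ratio is expressed as % of vehicle-treated mice; significance is set at p<0.05.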
# [7] = molecular target: T3, Protein deacetylase HDAC6 (Homo sapiens) (UniProt Q9UBN7); test: Inhibition of HDAC6 in HEK293 cells assessed as induction of tubulin acetylation after 24 hrs by Western blot method; format: cell-based
# T3 sequence (whole entry): T2 sequence (Q9UBN7 whole entry)
# Method in brief: (§2)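 HEK293 cells are treated with compound, and acetylated tubulin and histone H3 are detected by Western blot with GAPDH as loading control. Each blot carries a tubastatin 10 µM positive control and a DMSO or medium negative control.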
# Liver [8] = test: Prodrug conversion in mouse liver microsomes assessed as N-[5-(5,6-Dichloro-1H-indol-1-yl)pentyl]-2-mercaptoacetamide formation measured over 60 mins; format: ADME, microsome
# Method in brief: (§3)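 Disulfide prodrug incubated with pooled human or mouse liver microsomes, with the released free mercaptoacetamide measured over time. Percent released is taken as the measured thiol concentration divided by twice the initial prodrug concentration.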
# Liver [9] = test: Prodrug conversion in human liver microsomes assessed as N-[5-(5,6-Dichloro-1H-indol-1-yl)pentyl]-2-mercaptoacetamide formation measured over 60 mins; format: ADME, microsome; method in brief: as §3
# Histone deacetylase 1 [10] = molecular target: T1, Histone deacetylase 1; test: Inhibition of HDAC1 in HEK293 cells assessed as increase in histone H3 acetylation at 5 uM after 24 hrs by Western blot method; format: cell-based; method in brief: as §2
# Liver [11] = test: Prodrug conversion in human liver microsomes assessed as N-[4-[(5,7-Dichloroquinolin-8-yl)amino]butyl]-2-mercaptoacetamide formation measured over 60 mins; format: ADME, microsome; details: 1 h; method in brief: as §3
# Liver [12] = test: Prodrug conversion in mouse liver microsomes assessed as N-[4-[(5,7-Dichloroquinolin-8-yl)amino]butyl]-2-mercaptoacetamide formation measured over 60 mins; format: ADME, microsome; details: 1 h; method in brief: as §3
# T1 sequence (Q13547 whole entry): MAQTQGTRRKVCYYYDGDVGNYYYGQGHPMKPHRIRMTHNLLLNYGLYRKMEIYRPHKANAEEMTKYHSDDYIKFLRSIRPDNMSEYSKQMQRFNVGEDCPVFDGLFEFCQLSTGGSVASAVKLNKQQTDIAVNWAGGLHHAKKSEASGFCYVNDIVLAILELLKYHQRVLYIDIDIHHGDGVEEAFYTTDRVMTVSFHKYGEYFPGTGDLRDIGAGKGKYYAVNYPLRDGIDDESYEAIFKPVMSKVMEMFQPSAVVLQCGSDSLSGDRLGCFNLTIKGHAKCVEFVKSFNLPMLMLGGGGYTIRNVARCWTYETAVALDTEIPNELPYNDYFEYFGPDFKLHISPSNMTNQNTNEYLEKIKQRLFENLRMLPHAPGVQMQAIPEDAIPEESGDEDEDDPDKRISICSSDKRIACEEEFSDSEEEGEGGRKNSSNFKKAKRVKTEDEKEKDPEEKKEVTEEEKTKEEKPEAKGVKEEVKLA
Structure (SMILES),Ratio IC50 (Homo sapiens),half-life [1] [min],remaining at 1 h [2] [%],IC50 (Histone deacetylase 1 [3]) [nM],half-life [4] [min],IC50 [5] [nM],remaining at 1 h [6] [%],inhibition [7],Drug metabolism (Liver [8]),Drug metabolism (Liver [9]),inhibition (Histone deacetylase 1 [10]),Drug metabolism (Liver [11]),Drug metabolism (Liver [12]),Activity (Mus musculus) [%]
CC(C)c1cn(CCCCCCNC(=O)CS)c2cc(Cl)c(Cl)cc12,18,48.8,44.3,28700,70,1570,33.3,,,,,,,
O=C(CSSCC(=O)NCCCCCn1ccc2cc(Cl)c(Cl)cc21)NCCCCCn1ccc2cc(Cl)c(Cl)cc21,,49.5,18.2,,24.8,,40.5,Dose-dependent effect,Metabolite_Detected,Metabolite_Detected,Active,,,40
CC(C)C(=O)SCC(=O)NCCCCCn1ccc2cc(Cl)c(Cl)cc21,,< 1,< 1,,< 1,,< 1,Dose-dependent effect,Metabolite_Detected,Metabolite_Detected,,,,
O=C(CS)NCCCCCCn1ccc2cc(Cl)c(Cl)cc21,> 470,,,> 30000,,63.9,,,,,,,,
O=C(CSSCC(=O)NCCCCNc1c(Cl)cc(Cl)c2cccnc12)NCCCCNc1c(Cl)cc(Cl)c2cccnc12,,20.7,18.2,,25.9,,8.5,Dose-dependent effect,,,Active,Metabolite_Detected,Metabolite_Detected,30
O=C(CS)NCC(S)CCCn1ccc2cc(Cl)c(Cl)cc21 (stereo unspecified),,,,,,534,,,,,,,,
O=C(CS)NCCCCCCn1ccc2cc(F)c(Cl)cc21,450,,,29300,,65.1,,,,,,,,
O=C(CS)NCCCCCCn1cc(Cl)c2cc(Cl)c(Cl)cc21,> 124,,,> 30000,,241,,,,,,,,

# The remaining compounds from weak to strong by IC50 [5], led by results:
Ratio IC50 (Homo sapiens),half-life [1] [min],remaining at 1 h [2] [%],IC50 (Histone deacetylase 1 [3]) [nM],half-life [4] [min],IC50 [5] [nM],remaining at 1 h [6] [%],inhibition [7],Drug metabolism (Liver [8]),Drug metabolism (Liver [9]),inhibition (Histone deacetylase 1 [10]),Drug metabolism (Liver [11]),Drug metabolism (Liver [12]),Structure (SMILES),Activity (Mus musculus) [%]
> 901,,,> 30000,,33.3,,,,,,,,O=C(CS)NCCCCCOc1c(Cl)cc(Cl)c2cccnc12,
444,42.5,39.6,6570,51,14.8,32.1,,,,,,,O=C(CS)NCCCCCNc1c(Cl)cc(Cl)c2cccnc12,
657,35.2,29.5,7490,41.3,11.4,25.3,Dose-dependent effect,,,,,,O=C(CS)NCCCCCn1ccc2cc(Cl)c(Cl)cc21,
,32.2,61.7,6880,91.2,2.79,22.3,,,,,,,O=C(CS)NCCCCNc1c(Cl)cc(Cl)c2cccnc12,
